Data: ChEMBL document CHEMBL4257551, “Glycyrrhizic acid from licorice down-regulates inflammatory responses via blocking MAPK and PI3K/Akt-dependent NF-κB signalling pathways in TPA-induced skin inflammation” (2018)
Active and inactive are the calls of the source. No cut-off for these calls is given here.

Columns and labels:
Mus musculus [1] = assay: Antiinflammatory activity against TPA-induced ear edema in BALB/c mouse assessed as decrease in ear punches at 100 mM administered topically for 15 mins prior to TPA challenge and measured after 6 hrs relative to control; format: functional; parameters: scale not given: the % may be the effect or the level left
Procedure, shortened: (§1)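 Female BALB/c mice, 4–5 weeks old, n = 3 per group. Both ears received 30 μL of test solution in DMSO:methylene chloride (20:80) at 50, 100, 150 or 200 mM. Topical TPA (30 μL, 25 μg mL⁻¹) followed 15 min later. Mice were killed at 6 h, and two 6 mm punches per animal were weighed. Controls had vehicle then acetone. Mean ± SD of six experiments in triplicate.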

Mus musculus [2] = assay: Antiinflammatory activity against TPA-induced ear edema in BALB/c mouse assessed as decrease in ear punches administered topically for 15 mins prior to TPA challenge and measured after 6 hrs; format: functional, organism-based; procedure, shortened: as §1
Mus musculus [3] = assay: Antiinflammatory activity against TPA-induced ear edema in BALB/c mouse assessed as decrease in weight of ear punches at 5 mg administered topically for 15 mins prior to TPA challenge and measured after 48 hrs relative to control; format: functional; parameters: scale not given: the % may be the effect or the level left
Mus musculus [4] = assay: Antiinflammatory activity against TPA-induced ear edema in BALB/c mouse assessed as decrease in iNOS expression in edema administered topically for 15 mins prior to TPA challenge by immunohistochemical method; format: functional, organism-based
Mus musculus [5] = assay: Antiinflammatory activity against TPA-induced ear edema in BALB/c mouse assessed as decrease in ear punches at 150 mM administered topically for 15 mins prior to TPA challenge and measured after 6 hrs relative to control; format: functional; parameters: scale not given: the % may be the effect or the level left; procedure, shortened: as §1
Mus musculus [6] = assay: Antiinflammatory activity against TPA-induced ear edema in BALB/c mouse assessed as decrease in PI3K p85 phosphorylation in edema administered topically for 15 mins prior to TPA challenge by immunohistochemical method; format: functional, organism-based
Mus musculus [7] = assay: Antiinflammatory activity against TPA-induced ear edema in BALB/c mouse assessed as weight of ear punches at 200 mM, ip administered 15 mins prior to TPA challenge and measured after 6 hrs (reference value: 12.5 +/- 0.3 mg); format: functional
Mus musculus [8] = assay: Antiinflammatory activity against TPA-induced ear edema in BALB/c mouse assessed as decrease in Akt expression in edema at 50 to 200 mM administered topically for 15 mins prior to TPA challenge by immunohistochemical method; format: functional, organism-based
Mus musculus [9] = assay: Antiinflammatory activity against TPA-induced ear edema in BALB/c mouse assessed as decrease in COX2 expression in edema administered topically for 15 mins prior to TPA challenge by immunohistochemical method; format: functional, organism-based
Mus musculus [10] = assay: Antiinflammatory activity against TPA-induced ear edema in BALB/c mouse assessed as decrease in weight of ear punches at 200 mM, po administered 15 mins prior to TPA challenge and measured after 48 hrs relative to control; format: functional; parameters: scale not given: the % may be the effect or the level left
Mus musculus [11] = assay: Antiinflammatory activity against TPA-induced ear edema in BALB/c mouse assessed as decrease in IkappaBalpha degradation in edema administered topically for 15 mins prior to TPA challenge by immunohistochemical method; format: functional, organism-based
Mus musculus [12] = assay: Antiinflammatory activity against TPA-induced ear edema in BALB/c mouse assessed as decrease in ear punches at 50 mM administered topically for 15 mins prior to TPA challenge and measured after 6 hrs relative to control; format: functional; parameters: scale not given: the % may be the effect or the level left; procedure, shortened: as §1
Mus musculus [13] = assay: Antiinflammatory activity against TPA-induced ear edema in BALB/c mouse assessed as weight of ear punches at 200 mM, ip administered 15 mins prior to TPA challenge and measured after 24 hrs (reference value: 12.1 +/- 0.2 mg); format: functional
Mus musculus [14] = assay: Antiinflammatory activity against TPA-induced ear edema in BALB/c mouse assessed as weight of ear punches at 200 mM, ip administered 15 mins prior to TPA challenge and measured after 48 hrs (reference value: 11.4 +/- 0.3 mg); format: functional
Mus musculus [15] = assay: Antiinflammatory activity against TPA-induced ear edema in BALB/c mouse assessed as weight of ear punches at 200 mM administered topically for 15 mins prior to TPA challenge and measured after 12 hrs (reference value: 12.4 +/- 0.1 mg); format: functional
Mus musculus [16] = assay: Antiinflammatory activity against TPA-induced ear edema in BALB/c mouse assessed as decrease in p38 phosphorylation in edema administered topically for 15 mins prior to TPA challenge by immunohistochemical method; format: functional, organism-based
Mus musculus [17] = assay: Antiinflammatory activity against TPA-induced ear edema in BALB/c mouse assessed as weight of ear punches at 200 mM administered topically for 15 mins prior to TPA challenge and measured after 48 hrs (reference value: 11.4 +/- 0.3 mg); format: functional
Mus musculus [18] = assay: Antiinflammatory activity against TPA-induced ear edema in BALB/c mouse assessed as decrease in leucocyte infiltration in edema administered topically for 15 mins prior to TPA challenge and measured after 6 hrs by hematoxylin/eosin staining-based microscopic method; format: functional, organism-based
Procedure, shortened: (§2)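 Female BALB/c mice were pretreated topically at 50–200 mM, then given TPA. Ears were taken at 6 h, fixed in 4% PFA, decalcified in EDTA, paraffin-embedded and sectioned at 4 μm for H&E. Epidermal hyperplasia and dermal leukocyte infiltration were scored in at least five regions at 200×. ANOVA with Dunnett's test.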

Mus musculus [19] = assay: Antiinflammatory activity against TPA-induced ear edema in BALB/c mouse assessed as weight of ear punches at 200 mM, po administered 15 mins prior to TPA challenge and measured after 3 hrs (reference value: 8.3 +/- 0.1 mg); format: functional
Mus musculus [20] = assay: Antiinflammatory activity against TPA-induced ear edema in BALB/c mouse assessed as weight of ear punches at 200 mM administered topically for 15 mins prior to TPA challenge and measured after 3 hrs (reference value: 8.3 +/- 0.1 mg); format: functional
Mus musculus [21] = assay: Antiinflammatory activity against TPA-induced ear edema in BALB/c mouse assessed as decrease in weight of ear punches at 5 mg administered topically for 15 mins prior to TPA challenge and measured after 6 hrs relative to control; format: functional; parameters: scale not given: the % may be the effect or the level left
Mus musculus [22] = assay: Antiinflammatory activity against TPA-induced ear edema in BALB/c mouse assessed as decrease in weight of ear punches at 5 mg administered topically for 15 mins prior to TPA challenge and measured after 3 hrs relative to control; format: functional; parameters: scale not given: the % may be the effect or the level left
Mus musculus [23] = assay: Antiinflammatory activity against TPA-induced ear edema in BALB/c mouse assessed as decrease in Akt phosphorylation in edema administered topically for 15 mins prior to TPA challenge by immunohistochemical method; format: functional, organism-based
Mus musculus [24] = assay: Antiinflammatory activity against TPA-induced ear edema in BALB/c mouse assessed as decrease in weight of ear punches at 5 mg administered topically for 15 mins prior to TPA challenge and measured after 12 hrs relative to control; format: functional; parameters: scale not given: the % may be the effect or the level left
Mus musculus [25] = assay: Antiinflammatory activity against TPA-induced ear edema in BALB/c mouse assessed as weight of ear punches at 200 mM, po administered 15 mins prior to TPA challenge and measured after 12 hrs (reference value: 12.4 +/- 0.1 mg); format: functional
Mus musculus [26] = assay: Antiinflammatory activity against TPA-induced ear edema in BALB/c mouse assessed as decrease in IkappaBalpha phosphorylation in edema administered topically for 15 mins prior to TPA challenge by immunohistochemical method; format: functional, organism-based
Mus musculus [27] = assay: Antiinflammatory activity against TPA-induced ear edema in BALB/c mouse assessed as decrease in epidermal hyperplasia in edema administered topically for 15 mins prior to TPA challenge and measured after 6 hrs by hematoxylin/eosin staining-based microscopic method; format: functional, organism-based; procedure, shortened: as §2
Mus musculus [28] = assay: Antiinflammatory activity against TPA-induced ear edema in BALB/c mouse assessed as decrease in 18F-FDG uptake in ears administered topically for 15 mins prior to TPA challenge and measured after 24 hrs by microPET-CT imaging method; format: functional, organism-based
Procedure, shortened: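 CT-guided regions of interest were drawn over the ears, and uptake was expressed as SUVmax and SUVmean. Dosing was 200 mM in DMSO:methylene chloride (20:80) on the ears before topical TPA.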

Mus musculus [29] = assay: Antiinflammatory activity against TPA-induced ear edema in BALB/c mouse assessed as decrease in PI3K p85 expression in edema at 50 to 200 mM administered topically for 15 mins prior to TPA challenge by immunohistochemical method; format: functional, organism-based
Mus musculus [30] = assay: Antiinflammatory activity against TPA-induced ear edema in BALB/c mouse assessed as weight of ear punches at 200 mM, ip administered 15 mins prior to TPA challenge and measured after 12 hrs (reference value: 12.4 +/- 0.1 mg); format: functional
Mus musculus [31] = assay: Antiinflammatory activity against TPA-induced ear edema in BALB/c mouse assessed as decrease in weight of ear punches at 200 mM, po administered 15 mins prior to TPA challenge and measured after 24 hrs relative to control; format: functional; parameters: scale not given: the % may be the effect or the level left
Mus musculus [32] = assay: Antiinflammatory activity against TPA-induced ear edema in BALB/c mouse assessed as decrease in p65 phosphorylation in edema administered topically for 15 mins prior to TPA challenge by immunohistochemical method; format: functional, organism-based
Mus musculus [33] = assay: Antiinflammatory activity against TPA-induced ear edema in BALB/c mouse assessed as decrease in ear punches at 200 mM administered topically for 15 mins prior to TPA challenge and measured after 6 hrs relative to control; format: functional; parameters: scale not given: the % may be the effect or the level left; procedure, shortened: as §1
Mus musculus [34] = assay: Antiinflammatory activity against TPA-induced ear edema in BALB/c mouse assessed as weight of ear punches at 200 mM administered topically for 15 mins prior to TPA challenge and measured after 24 hrs (reference value: 12.1 +/- 0.2 mg); format: functional
Mus musculus [35] = assay: Antiinflammatory activity against TPA-induced ear edema in BALB/c mouse assessed as weight of ear punches at 200 mM, ip administered 15 mins prior to TPA challenge and measured after 3 hrs (reference value: 8.3 +/- 0.1 mg); format: functional
Mus musculus [36] = assay: Antiinflammatory activity against TPA-induced ear edema in BALB/c mouse assessed as decrease in weight of ear punches at 5 mg administered topically for 15 mins prior to TPA challenge and measured after 24 hrs relative to control; format: functional; parameters: scale not given: the % may be the effect or the level left
Mus musculus [37] = assay: Antiinflammatory activity against TPA-induced ear edema in BALB/c mouse assessed as weight of ear punches at 200 mM, po administered 15 mins prior to TPA challenge and measured after 6 hrs (reference value: 12.5 +/- 0.3 mg); format: functional
Mus musculus [38] = assay: Antiinflammatory activity against TPA-induced ear edema in BALB/c mouse assessed as decrease in ERK1/2 phosphorylation in edema administered topically for 15 mins prior to TPA challenge by immunohistochemical method; format: functional, organism-based

CC1(C)[C@@H](O[C@H]2O[C@H](C(=O)O)[C@@H](O)[C@H](O)[C@H]2O[C@@H]2O[C@H](C(=O)O)[C@@H](O)[C@H](O)[C@H]2O)CC[C@]2(C)[C@H]3C(=O)C=C4[C@@H]5C[C@@](C)(C(=O)O)CC[C@]5(C)CC[C@@]4(C)[C@]3(C)CC[C@@H]12 [GLYCYRRHIZIN]
Activity (Mus musculus [1]): 60.3%
Activity (Mus musculus [2]): Dose-dependent effect
Activity (Mus musculus [3]): 88.7%
Activity (Mus musculus [4]): Dose-dependent effect
Activity (Mus musculus [5]): 63%
Activity (Mus musculus [6]): Dose-dependent effect
Activity (Mus musculus [7]): 14.6 mg
Activity (Mus musculus [8]): Active
Activity (Mus musculus [9]): Dose-dependent effect
Activity (Mus musculus [10]): 64.5%
Activity (Mus musculus [11]): Dose-dependent effect
Activity (Mus musculus [12]): 31.5%
Activity (Mus musculus [13]): 13.5 mg
Activity (Mus musculus [14]): 13.1 mg
Activity (Mus musculus [15]): 6.1 mg
Activity (Mus musculus [16]): Dose-dependent effect
Activity (Mus musculus [17]): 5.9 mg
Activity (Mus musculus [18]): Dose-dependent effect
Activity (Mus musculus [19]): 8 mg
Activity (Mus musculus [20]): 5.6 mg
Activity (Mus musculus [21]): 87.7%
Activity (Mus musculus [22]): 87.1%
Activity (Mus musculus [23]): Dose-dependent effect
Activity (Mus musculus [24]): 87.5%
Activity (Mus musculus [25]): 12.1 mg
Activity (Mus musculus [26]): Dose-dependent effect
Activity (Mus musculus [27]): Dose-dependent effect
Activity (Mus musculus [28]): Active
Activity (Mus musculus [29]): Active
Activity (Mus musculus [30]): 14.1 mg
Activity (Mus musculus [31]): 66.7%
Activity (Mus musculus [32]): Dose-dependent effect
Activity (Mus musculus [33]): 87.7%
Activity (Mus musculus [34]): 5.9 mg
Activity (Mus musculus [35]): 7.8 mg
Activity (Mus musculus [36]): 89.9%
Activity (Mus musculus [37]): 12.3 mg
Activity (Mus musculus [38]): Dose-dependent effect
